Assay results published in PubChem BioAssay AID504383 (The Scripps Research Institute Molecular Screening Center, 2011).
The campaign covered roughly 2,500 compounds. About 1,200 (48%) were called active. The set was probably picked from earlier hits. Some of the results follow. Unmarked numbers belong to inactive results.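 How the source made its calls: active means mean activation above the low control average plus 3 SD, as set in the primary screen (cut at about 12% in these data); inactive means the rest.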

These compounds were tested against Troponin I, cardiac muscle (Homo sapiens) + Troponin T, cardiac muscle (Homo sapiens) + Troponin C, slow skeletal and cardiac muscles (Homo sapiens) (UniProt P19429+P45379+P63316) (assay: cardiac RTF calcium sensitivity activators, confirmation, biochemical, IANBD-TnC fluorescence, triplicate (AID 504383;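 further: 0% = DMSO at 0.472 mM calcium and 100% = DMSO at 2.9 mM calcium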)). Conditions: IANBD-labeled cardiac RTF, Ca2+ sensitivity fluorescence; at 7.2 µM; active compounds read high; scaled from EC20 to saturating calcium; tested at EC20 calcium, 0.472 mM.
In short: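 Test system: labelled regulated thin filament protein complex. Dosing: single nominal compound dose of 7.2 µM. Benchmarks: EC20 and EC100 calcium wells. Read-out basis: fluorescence gain scaled between EC20 and EC100 calcium controls. Probe or stimulus: submaximal calcium at 0.472 mM (EC20). Technique: fluorescence. Times: 15 min compound exposure, 25 °C.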

| Compound | activation |
| --- | --- |
| CCN(CC)c1ccc(/C=C(/C#N)C(=O)NC(C)C)o1 | 9.75% |
| CCN1C(=S)N[C@@H](CCc2ccccc2)[C@H](C(=O)OC)[C@H]1C | 57.4% (active) |
| Nc1nc(SCC(=O)Nc2ccc(Cl)cc2)[nH]c(=O)c1-c1ccccc1 | 5.51% |
| Cc1ccc(-c2nc3sc(C#N)c(N)n3c(=O)c2C#N)cc1 | 6.97% |
| COc1ccc(OC)c(/C=C/c2nc3ccccc3[nH]c2=O)c1 | 6.55% |
| COc1ccccc1-c1sc2ccccc2c1-c1ccc(Br)nc1 | -1.06% |
| Nc1c(S(=O)(=O)c2ccccc2)c2nc3ccccc3nc2n1/N=C/c1ccco1 | 4.69% |
| CCOC(=O)C1CCCN(C2=NC(=O)/C(=C/c3ccc(N(C)C)cc3)S2)C1 (stereo not given) | 8.97% |
| CCCN1C(=O)/C(=C\C=C2\N(CC)c3ccccc3C2(C)C)SC1=S | 10.1% |
| COc1ccc(-n2c(O)c(/C=N/NS(=O)(=O)c3ccc(C)cc3)c3ccccc3c2=O)cc1OC | 46% (active) |
| O=c1oc2ccccc2cc1-c1nc(-c2cccs2)cs1 | 7.53% |
| COc1ccc(C2=NN(C(=O)COC(=O)c3ccc(NC(=O)CC#N)cc3)C(c3ccco3)C2)cc1 (stereo not given) | 14.7% (active) |
| CC[n+]1c(/C=C/N(C)c2ccccc2)oc2ccc(F)cc21 | 14.5% (active) |
| COc1cccc2c1C(=O)c1c(O)c3c(c(O)c1C2=O)CC(O)(C(C)=O)CC3OC1CC(O)C(O)C(C)O1 (stereo not given) | 75.5% (active) |
| CCN(CC)c1ccc(/C=C2/C(=O)c3ccc(C(=O)O)cc3C2=O)cc1 | 21.9% (active) |
| C/C(=N/NS(=O)(=O)c1ccccc1)c1ccc(NC(=O)C2CC2)cc1 | 20.7% (active) |
| COc1ccccc1/C=C/C=C1\Oc2c(ccc(O)c2CN(C)C)C1=O | 24.3% (active) |
| Nc1c(C(=O)Nc2ccccc2F)sc2nc(Cc3ccccc3)cc(C(F)(F)F)c12 | 7.05% |
| CCOC(=O)C1CCCN(C(=O)c2cccc(S(=O)(=O)N3CC(C)OC(C)C3)c2)C1 (stereo not given) | -1.51% |
| Cc1cc2nc3c(=O)n(C4CCCCC4)c(=O)[nH]c3nc2cc1N | 17.8% (active) |
| COc1ccc(N2CCN(C(=O)c3ccc(OCC4CCCO4)cc3)CC2)cc1 (stereo not given) | 71% (active) |
| CCn1cc([N+](=O)[O-])c(C(=O)Nc2ccn(Cc3ccccc3)n2)n1 | 19.6% (active) |
| CCn1c(CNc2ccc(C(=O)O)cc2)nc2ccccc21 | -2.9% |
| COc1cccc2c1OC1(C)CC2NC(=O)N1Cc1ccccc1 (stereo not given) | 10.4% |

| Compound | activation |
| --- | --- |
| CCC(=O)N1CCN(c2nc(C)nc3sc(C)c(C)c23)CC1 | 4.34% |
| COc1ccc(Cl)cc1NC(=O)CN(C)C(=O)c1ccc(N2CCCCCC2)c([N+](=O)[O-])c1 | 59.6% (active) |
| COc1ccc(C)cc1NC(=O)C12CCC(C)(C(=O)O1)C2(C)C (stereo not given) | 26.8% (active) |
| COc1ccc(OC(C)C(=O)Nc2cccc(OC)c2)cc1 (stereo not given) | 7.49% |
| COc1ccc(-c2cc(C3CC3)nc(SCC(=O)c3cccs3)c2C#N)cc1 | 8.22% |
| COc1cc(/C=C2\CC/C(=C\c3ccc(OCCO)c(OC)c3)C2=O)ccc1OCCO | 7.54% |
| O=C(c1ccc(Nc2cccc(C(F)(F)F)c2)nc1)N1CCCC1 | 168% (active) |
| Cc1ccc(CNC(=O)CCn2cc(-c3ccc(C)cc3)nc2-c2ccncc2)cc1 | 57.1% (active) |
| O=C(Cn1cc(/C=N/NC(=O)c2cccc3ccccc23)c2ccccc21)Nc1ccc(F)cc1 | 56.1% (active) |
| N#C/C(=C(/O)COC(=O)c1ccccc1O)c1nc2ccccc2s1 | 5.53% |
| COc1cccc(C(=O)NC2CC3CCCC(C2)N3CC(=O)Nc2ccc(N(C)C)cc2)c1 (stereo not given) | 21.3% (active) |
| CC1CC1c1ccc(/C=C(\C#N)C(=O)Nc2cccc(Cl)c2Cl)o1 (stereo not given) | 22.5% (active) |
| CN1CCCN(Cc2cccc3ccccc23)CC1 | 9.8% |
| CC1CC(C)CN(C(=O)COC(=O)CCc2nc3ccccc3c(=O)[nH]2)C1 (stereo not given) | 8.84% |
| Cc1ccccc1-n1c(=O)n(CCc2ccccc2)c(=O)c2[nH]cnc21 | 8.97% |
| Cc1c(C(=O)NCc2ccc3c(c2)cc(C)n3C)cccc1[N+](=O)[O-] | 8.1% |
| Cc1ccc(C(=O)N/C(=C/c2ccc(-c3ccc([N+](=O)[O-])cc3)o2)C(=O)NCCCN(C)C)cc1 | 5.11% |
| Nc1c(C(=O)C2CC2)sc2nc(-c3cccs3)cc(C(F)(F)F)c12 | 18.1% (active) |
| C/C(O)=c1/ccc2cccc3nc(C)nc1c23 | 62.2% (active) |
| COc1ccccc1N1C(C)=CC(=C(C#N)c2nc3ccccc3s2)C=C1C | 11.1% |
| COc1ccc(C2c3ccc(O)cc3Oc3ncn(Cc4ccco4)c(=N)c32)cc1 (stereo not given) | 15.9% (active) |
| COc1ccc(/C=c2\s/c(=C/C(=O)c3ccc(C)cc3)[nH]c2=O)cc1OC | 1.66% |
| COC(=O)C(=N/Nc1ccccc1C(=O)OC)/C(C)=N/O | 35.7% (active) |
| CCCc1ccc(C(=O)NNc2cc(Cl)ccc2Cl)cc1 | 1.21% |

| Compound | activation |
| --- | --- |
| CC(=O)c1ccc2noc(-c3ccc(C)cc3)c2c1 | 6.52% |
| CC1(C)CC2CC(C)(CN2CC(=O)C(C#N)c2ccccc2)C1 (stereo not given) | 7.07% |
| COC(=O)c1ccc(OC)c(OC2CCCC2)c1 | 6.45% |
| O=C(c1ccc2c(=O)n3c(nc2c1)CCCCC3)N1CCN(c2cccc(Cl)c2)CC1 | 0.38% |
| CNC(=O)N(O)C1N(C)C(=O)N(CC(=O)OC)C1(C)C (stereo not given) | 55.3% (active) |
| CCOc1cccc2c1OC(c1cc(OC)c(OC)c(OC)c1)N1N=C(c3ccc(C)o3)CC21 (stereo not given) | 11.7% (active) |
| CCN(CC)c1ccc2cc(C=O)c(=O)oc2c1 | 17% (active) |
| C#CC[N+](C)(C)CCCCCCCCCC | 45.3% (active) |
| Cc1nc(NC(=O)C(Cl)Cl)sc1C(=O)N(C)C | 8.86% |
| C=CCNc1sc(C(=O)c2ccc(Br)s2)c(N)c1C#N | 98% (active) |
| COc1cc(/C=C2\SC(=Nc3ccccc3)NC2=O)cc(Cl)c1O | 3.89% |
| O=C(NCc1nnc(SCC(=O)N2CCCCCC2)o1)c1ccco1 | 28.5% (active) |
| Cc1ccccc1NC(=S)Nc1ccc(Br)cc1 | 9.23% |
| O=C1CCNc2ccc(-c3ccccc3)cc21 | 7.84% |
| COc1ccc(C(=O)Nn2cnc3scc(-c4cccs4)c3c2=O)c(O)c1 | 29.8% (active) |
| CCc1ccc[n+](-c2[nH]c(=O)sc2/C=N/NC([S-])=Nc2ccccc2)c1 | 49.2% (active) |
| COc1ccc(C2c3ccc(O)cc3Oc3ncn(CCCO)c(=N)c32)cc1OC (stereo not given) | 6.69% |
| O=C(NCCNC(=O)c1cccs1)c1ccco1 | 40.3% (active) |
| CC(=O)c1cccc(NC(=S)NC2CCCCC2)c1 | 8.2% |
| C=CC[C@@H](CC(=O)N(CCO)Cc1ccccc1)C(=O)N[C@@H](COC(=O)[C@@H](CC=C)Cc1ccc(F)cc1)Cc1ccccc1 | 0.1% |
| CC(C)(C)c1ccc(C(=O)N/C(=C\c2cccs2)C(=O)NCc2ccco2)cc1 | 9.9% |
| COCCN1C(=O)/C(=C/c2ccc(N3CCCC3)cc2)SC1=S | 15.2% (active) |
| COCC(=O)NC1CCN(S(=O)(=O)c2cccc(C(C)=O)c2)CC1 | 14.3% (active) |
| O=C(c1ccccc1)c1ccccc1C(=O)c1ccccc1 | 12.7% (active) |

| Compound | activation |
| --- | --- |
| NS(=O)(=O)c1ccc(NCc2c(F)cccc2Cl)cc1 | 45.6% (active) |
| Cc1ccc(C(=O)COC(=O)C2CCC2)cc1 | 9.89% |
| Cc1cc(/C=C2\SC(=S)N(C)C2=O)c(C)n1-c1ccccc1O | 33% (active) |
| Cc1ccc(C(C(=O)NC2CCCC2)N(C(=O)Cc2cccs2)c2cccc(C)c2C)o1 (stereo not given) | 7.72% |
| COc1ccccc1NS(=O)(=O)c1cc(NC(=O)CCNC(C)=O)ccc1N1CCCCC1 | 4.68% |
| Cc1noc(C)c1S(=O)(=O)N(C)C[C@H]1Oc2ccc(NC(=O)CCC(F)(F)F)cc2C(=O)N([C@H](C)CO)C[C@@H]1C | 10.2% |
| COc1ccccc1Nc1nc(N2CCOCC2)nc(N2CCOCC2)n1 | 7.77% |
| Cc1cc2nc3c(=O)[nH]c(=S)[nH]c3nc2cc1NC(=O)C(F)(F)F | 25.4% (active) |
| CN1CCC(N(CCc2ccccc2)C(=O)CCC(=O)O)CC1 | 146% (active) |
| CCNC(=O)NNC(=O)C1CC(c2cccs2)=NO1 (stereo not given) | 4.43% |
| O=C(CC1C(=O)N(c2ccc(Cl)cc2)C(=S)N1CCc1ccncc1)Nc1ccc(F)cc1 (stereo not given) | 3.64% |
| CN1CCC/C1=C1/C(=O)N(c2ccccc2)N=C1NC(=O)Nc1cccc(Cl)c1 | -1.33% |
| Cc1nc(Cl)c2c(n1)NC1=C(O2)C(=O)CCC1 | 10.5% |
| CCc1ccccc1NC(=O)COc1ccc2c(=O)c(Oc3cc(C)ccc3C)coc2c1 | 2310% (active) |
| Cc1ccc(C(=O)NN2C(=O)/C(=C/c3cccn3C)SC2=S)cc1 | 25.1% (active) |
| COc1cccc(C(=O)Nc2cc(C(=O)NCc3ccc(C)cc3)ccc2N2CCC3(CC2)CC(c2cccc(Br)c2)=NO3)c1 | 5.62% |
| COc1cc(C2C=C(c3cccs3)Nc3ncnn32)cc(OC)c1OC (stereo not given) | 12.2% (active) |
| O=C(O)C(c1ccccc1)N1C(=O)/C(=C\c2ccc(-c3ccc(Br)cc3)o2)SC1=S (stereo not given) | 186% (active) |
| COCCNC(=O)/C(C#N)=C/c1ccc(N2CCOCC2)o1 | 9.29% |
| O=C1CC(c2cccc(Oc3ccccc3)c2)NC(=O)N1 (stereo not given) | 6.43% |
| C=CCNc1nnc(SCC(=O)N2CCC(C(N)=O)CC2)s1 | 15.8% (active) |
| COc1cccc(N=C2NC(=O)/C(=C/c3cc([N+](=O)[O-])ccc3O)S2)c1 | 9.82% |
| Cc1cccc(/C=C2/SC(=O)N(Cc3ccccc3)C2=O)n1 | 47.1% (active) |
